Values after ≈ are worked out from the molar mass of the structure shown.

Common to all, as to format: functional
The test system of experiment [1] is Escherichia coli. The experiment can be described thus: Tested in vitro against Escherichia coli Vogel. by gradient-plate test. In a few lines:
(§1)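 Antibacterial testing in vitro by gradient-plate test. Read-out was the minimum inhibitory concentration, with values exceeding 25 reported as >25.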

Experiment [2] has as its system Plasmodium berghei. The experiment can be described thus: Antimalarial activity as change in MST for drug-sensitive Plasmodium berghei infected mice (Mus musculus) after 72 hrs at 320 mg/kg subcutaneous dose.
The subject of experiment [3] is Plasmodium berghei. In words: Antimalarial activity as change in MST for drug-sensitive Plasmodium berghei infected mice (Mus musculus) at 40 mg/kg subcutaneous dose over 72hr.
Experiment [4] relates to Plasmodium berghei. The experiment can be described thus: Antimalarial activity as change in MST for drug-sensitive Plasmodium berghei infected mice (Mus musculus) at 80mg/kg subcutaneous dose over 72h.
Experiment [5] relates to Plasmodium berghei. In words: Antimalarial activity as change in MST for drug-sensitive Plasmodium berghei infected mice (Mus musculus) at 640 mg/kg subcutaneous dose over 72 hr.
Experiment [6] has as its system Plasmodium berghei. The experiment can be described thus: Antimalarial activity as change in MST against drug-sensitive Plasmodium berghei infected mice (Mus musculus) at 20 mg/kg subcutaneous dose after 72h.
The test system of experiment [7] is Plasmodium berghei. In words: Antimalarial activity as change in MST against drug-sensitive Plasmodium berghei infected mice (Mus musculus) at 160 mg/kg subcutaneous dose after 72h.
Experiment [8] concerns Pseudomonas aeruginosa. The experiment can be described thus: Compound was tested in vitro against Pseudomonas aeruginosa 28. by gradient-plate test. In a few lines: as §1
Experiment [9] relates to Shigella sonnei. In words: In vitro antibacterial activity against Shigella sonnei C-10. In a few lines: as §1
The subject of experiment [10] is Staphylococcus aureus. The experiment can be described thus: Compound was tested in vitro against […] S 18713 by gradient-plate test. In a few lines:
as §1

The subject of experiment [11] is Staphylococcus aureus. The experiment can be described thus: Compound was tested in vitro against […] U.C-76. by gradient-plate test. A digest of the protocol: as §1
Experiment [12] has as its system Enterococcus faecalis. In words: In vitro antibacterial activity against Streptococcus faecalis MGH-2. In a few lines: as §1
Experiment [13] deals with Mycobacterium tuberculosis. The experiment can be described thus: In vitro antibacterial activity against Mycobacterium tuberculosis H37Rv. In a few lines:
(§2)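 Mycobacterium tuberculosis tested in vitro by gradient-plate test; minimum inhibitory concentration reported.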

In experiment [14] the test system is Escherichia coli. In words: Compound was tested in vitro against Escherichia coli Vogel. by gradient-plate test. A digest of the protocol: as §1
Experiment [15] has as its system Plasmodium berghei. The experiment can be described thus: Antimalarial activity as survivor number at day 60 for drug-sensitive Plasmodium berghei infected mice (Mus musculus) at 640 mg/kg subcutaneous dose over 72 hr. In a few lines: (§3)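 Mice infected with drug-sensitive P. berghei got one subcutaneous dose in sesame or peanut oil 72 h postinfection. Read-out is the number of mice alive at 60 days postinfection, termed "cured", without subinoculation to confirm parasitological cure. Groups of five per dose, or 10 where indicated.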

The subject of experiment [16] is Staphylococcus aureus. The experiment can be described thus: In vitro antibacterial activity against […] U.C-76. A digest of the protocol: as §1
For experiment [17], the system named is Staphylococcus aureus. In words: In vitro antibacterial activity against […] S 18713. A digest of the protocol: as §1
The test system of experiment [18] is Pseudomonas aeruginosa. The experiment can be described thus: In vitro against Pseudomonas aeruginosa 28. by gradient-plate test. In a few lines:
as §1

For experiment [19], the system named is Mycobacterium tuberculosis. In words: Compound was tested in vitro against Mycobacterium tuberculosis H37Rv. by gradient-plate test. A digest of the protocol:
as §2

Experiment [20] relates to Plasmodium berghei. In words: Antimalarial activity as change in MST for drug-sensitive Plasmodium berghei infected mice (Mus musculus) at 40 mg/kg subcutaneous dose over 72 hr.
Experiment [21] has as its system Plasmodium berghei. The experiment can be described thus: Antimalarial activity as change in MST for drug-sensitive Plasmodium berghei infected mice (Mus musculus) at 80 mg/kg subcutaneous dose over 72 hr.
Experiment [22] has as its system Plasmodium berghei. In words: Antimalarial activity as change in MST against drug-sensitive Plasmodium berghei infected mice (Mus musculus) at 20 mg/kg subcutaneous dose after 72 hr.
Experiment [23] has as its system Plasmodium berghei. In words: Antimalarial activity as change in MST against drug-sensitive Plasmodium berghei infected mice (Mus musculus) at 160 mg/kg subcutaneous dose after 72 hr.
The test system of experiment [24] is Shigella sonnei. The experiment can be described thus: Compound was tested in vitro against Shigella sonnei C-10. by gradient-plate test. In a few lines: as §1
In experiment [25] the test system is Enterococcus faecalis. In words: Compound was tested in vitro against Streptococcus faecalis MGH-2. by gradient-plate test. A digest of the protocol:
as §1

For experiment [26], the system named is Plasmodium berghei. In words: Antimalarial activity as survivor numbers at day 60 for drug-sensitive Plasmodium berghei infected mice (Mus musculus) at 320 mg/kg over 72 hr. A digest of the protocol:
as §3

Experiment [27] relates to Plasmodium berghei. The experiment can be described thus: Antimalarial activity as change in MST against drug-sensitive Plasmodium berghei infected mice (Mus musculus) at 320 mg/kg subcutaneous dose after 72 hr.
The subject of experiment [28] is Plasmodium berghei. In words: Antimalarial activity as survivor numbers at day 60 for drug-sensitive Plasmodium berghei infected mice (Mus musculus) at 640 mg/kg subcutaneous dose over 72 hr. A digest of the protocol: as §3
Experiment [29] deals with Plasmodium berghei. The experiment can be described thus: Antimalarial activity as survivor numbers at day 60 for drug-sensitive Plasmodium berghei infected mice (Mus musculus) at 320 mg/kg subcutaneous dose over 72 hr. In a few lines:
as §3

For experiment [30], the system named is Plasmodium berghei. In words: Antimalarial activity as toxic deaths 2-5 days post infection for drug-sensitive Plasmodium berghei infected mice (Mus musculus) at 320 mg/kg subcutaneous dose over 72 hr. In a few lines: (§4)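 P. berghei (drug-sensitive) infected mice dosed once subcutaneously 72 h postinfection, compound in sesame or peanut oil. Read-out is the count of deaths on days 2–5 after infection, attributed to drug toxicity. Five animals per dose level, or 10 where indicated.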

In experiment [31] the test system is Plasmodium berghei. The experiment can be described thus: Antimalarial activity as toxic deaths 2-5 days post infection for drug-sensitive Plasmodium berghei infected mice (Mus musculus) at 640 mg/kg subcutaneous dose over 72 hr. In a few lines: as §4
Experiment [32] concerns Plasmodium berghei. In words: Antimalarial activity as survivor numbers at day 60 for drug-sensitive Plasmodium berghei infected mice (Mus musculus) at 80 mg/kg subcutaneous dose over 72 hr. A digest of the protocol:
as §3

The test system of experiment [33] is Plasmodium berghei. The experiment can be described thus: Antimalarial activity as survivor numbers at day 60 against drug-sensitive Plasmodium berghei infected mice (Mus musculus) at 20 mg/kg subcutaneous dose after 72 hr. A digest of the protocol:
as §3

The test system of experiment [34] is Plasmodium berghei. The experiment can be described thus: Antimalarial activity as survivor numbers at day 60 against drug-sensitive Plasmodium berghei infected mice (Mus musculus) at 160 mg/kg subcutaneous dose after 72 hr. A digest of the protocol: as §3

For the compound `CN1CCN(S(=O)(=O)c2ccc3nc(N)nc(N)c3c2)CC1`, the MIC against Escherichia coli [1] is more than 25 µg/mL; in the experiment on Pseudomonas aeruginosa [8] it was more than 25 µg/mL; in the experiment with Shigella sonnei [9] it was more than 25 µg/mL; in the experiment on Staphylococcus aureus [10], more than 25 µg/mL; with Staphylococcus aureus [11], 2 µg/mL (≈ 6.2 µM); in the experiment on Enterococcus faecalis [12], 2 µg/mL (≈ 6.2 µM). The compound further displayed an MIC in [13] of more than 25 µg/mL. Also, the “Delta MST” value worked out at 8.9 days in the experiment on Plasmodium berghei [2]; 1 days in the experiment on Plasmodium berghei [3]; 1.5 days with Plasmodium berghei [4]; 11.8 days in the experiment with Plasmodium berghei [5]; 0.3 days in the experiment with Plasmodium berghei [6]; 4.4 days with Plasmodium berghei [7].

Take `CN(C)S(=O)(=O)c1ccc2nc(N)nc(N)c2c1Cl`: the MIC against Escherichia coli [14] was 5 µg/mL (≈ 16.6 µM); in the experiment with Shigella sonnei [9], 5 µg/mL (≈ 16.6 µM); in the experiment on Staphylococcus aureus [16], 15 µg/mL (≈ 49.7 µM); with Enterococcus faecalis [12], less than 0.25 µg/mL; against Staphylococcus aureus [17], more than 25 µg/mL; in experiment [13] it was more than 25 µg/mL. In the experiment on Pseudomonas aeruginosa [18], this compound returned a minimal inhibitory concentration (MIC) of more than 25 µg/mL. In addition, the “Delta MST” value with Plasmodium berghei [2] was found to be 23.9 days; with Plasmodium berghei [3] it was 10.3 days; with Plasmodium berghei [4], 12.2 days; in the experiment on Plasmodium berghei [6] it was 7.5 days; in the experiment with Plasmodium berghei [7] it was 17 days. The same compound returned a survivors at day 60 in the experiment with Plasmodium berghei [15] of 1.

As for `Nc1nc(N)c2cc(S(=O)(=O)N3CCc4ccccc4C3)ccc2n1`, the MIC (in the experiment on Escherichia coli [14]; in experiment [19]; against Pseudomonas aeruginosa [8]; against Shigella sonnei [24]; in the experiment with Staphylococcus aureus [10]; against Staphylococcus aureus [11]) was more than 25 µg/mL each time. The compound also returned an MIC against Enterococcus faecalis [25] of more than 25 µg/mL. Further, the “Delta MST” value with Plasmodium berghei [2] turned out to be 3.9 days; in the experiment on Plasmodium berghei [20], 0.3 days; with Plasmodium berghei [21], 0.7 days; in the experiment with Plasmodium berghei [5] it was 6.3 days; in the experiment on Plasmodium berghei [22] it was 0.3 days; in the experiment with Plasmodium berghei [23] it was 0.7 days.

With `CN(C)S(=O)(=O)c1ccc2nc(N)nc(N)c2c1`, the “Delta MST” value in the experiment with Plasmodium berghei [26] was found to be 5 days; in the experiment with Plasmodium berghei [20], 8.7 days; in the experiment with Plasmodium berghei [4], 16.1 days; with Plasmodium berghei [6], 7.3 days; in the experiment with Plasmodium berghei [7], 15.9 days.

With `Nc1nc(N)c2cc(S(=O)(=O)Nc3ccc(Cl)c(Cl)c3)ccc2n1`, the minimum inhibitory concentration (MIC) was more than 25 µg/mL against Escherichia coli [1]; more than 25 µg/mL against Shigella sonnei [9]; 2.5 µg/mL (≈ 6.51 µM) against Staphylococcus aureus [16]; more than 25 µg/mL in the experiment with Enterococcus faecalis [25]; more than 25 µg/mL against Staphylococcus aureus [17]; more than 25 µg/mL in experiment [13]. In the experiment on Pseudomonas aeruginosa [18], this compound yielded an MIC of more than 25 µg/mL. In addition, the “Delta MST” value is 3.1 days in the experiment on Plasmodium berghei [3]; 8.1 days in the experiment on Plasmodium berghei [4]; 0.3 days with Plasmodium berghei [6]; 9.9 days in the experiment on Plasmodium berghei [27]; 10.1 days in the experiment on Plasmodium berghei [7]. The survivors at day 60 in the experiment with Plasmodium berghei [28] was found to be 5.

Turning to `CC1(C)N=C(N)N=C(N)N1c1ccc(Cl)cc1.Cl` [CHLORCYCLOGUANIL HYDROCHLORIDE], the “Delta MST” value in the experiment on Plasmodium berghei [2] amounted to 3 days; in the experiment with Plasmodium berghei [20], 13.4 days; in the experiment with Plasmodium berghei [21] it was 21.6 days; in the experiment with Plasmodium berghei [5] it was 5 days; with Plasmodium berghei [22], 7.9 days; with Plasmodium berghei [23] it was 5 days.

As for `CCc1nc(N)nc(N)c1-c1ccc(Cl)cc1` [PYRIMETHAMINE], the survivors at day 60 in the experiment on Plasmodium berghei [29] was found to be 2; in the experiment with Plasmodium berghei [32], 3; in the experiment with Plasmodium berghei [34], 5; with Plasmodium berghei [15], 1. Also, the toxic deaths with Plasmodium berghei [30] came out at 3; in the experiment with Plasmodium berghei [31] it was 2. Moreover, the entries for the “Delta MST” value in the experiment with Plasmodium berghei [20] and in the experiment with Plasmodium berghei [33] were 1 days and 7.7 days, respectively.

These data come from ChEMBL document CHEMBL1122803, “Folate antagonists. 22. Antimalarial and antibacterial effects of 2,4-diamino-6-quinazolinesulfonamides” (1984).
